In ChEMBL document CHEMBL3797085, “Structure-Based Design and Synthesis of Novel Inhibitors Targeting HDAC8 from Schistosoma mansoni for the Treatment of Schistosomiasis” (J Med Chem, 2016):

Tests used:
[1] = target: T1, Histone deacetylase 8 (Schistosoma mansoni, UniProt A5H660); assay: Inhibition of recombinant Schistosoma mansoni HDAC8 expressed in Escherichia coli using Fluor de Lys as substrate preincubated for 90 mins followed by BML-KI176 addition measured after 45 mins by fluorescence assay
T1 sequence (A5H660 whole entry): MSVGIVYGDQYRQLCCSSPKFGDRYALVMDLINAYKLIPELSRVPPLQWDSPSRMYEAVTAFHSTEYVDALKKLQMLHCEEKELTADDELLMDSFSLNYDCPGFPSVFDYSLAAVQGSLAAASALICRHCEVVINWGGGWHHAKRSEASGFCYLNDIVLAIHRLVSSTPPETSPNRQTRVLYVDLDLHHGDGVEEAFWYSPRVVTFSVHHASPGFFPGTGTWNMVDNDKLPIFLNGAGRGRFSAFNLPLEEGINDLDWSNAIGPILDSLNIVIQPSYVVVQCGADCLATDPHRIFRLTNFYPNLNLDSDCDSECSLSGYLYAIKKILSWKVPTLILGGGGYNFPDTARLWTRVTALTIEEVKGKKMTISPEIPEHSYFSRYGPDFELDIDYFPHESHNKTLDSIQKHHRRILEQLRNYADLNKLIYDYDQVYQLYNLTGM
Summary of the method: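 smHDAC8 produced in E. coli. Fluor de Lys kit: compound, Fluor de Lys-HDAC8 substrate (50 µM) and enzyme incubated 90 min at 37°C, then Developer II for 45 min at 30°C. Reaction stopped with trichostatin A (2 µM). Fluorescence read at ex 390/em 460 nm. IC50 given as mean ± S.E.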

[2] = target: T2, Histone deacetylase 8 (Homo sapiens, UniProt Q9BY41); assay: Inhibition of recombinant human HDAC8 using Fluor de Lys as substrate preincubated for 90 mins followed by BML-KI176 addition measured after 45 mins by fluorescence assay
T2 sequence (Q9BY41 whole entry): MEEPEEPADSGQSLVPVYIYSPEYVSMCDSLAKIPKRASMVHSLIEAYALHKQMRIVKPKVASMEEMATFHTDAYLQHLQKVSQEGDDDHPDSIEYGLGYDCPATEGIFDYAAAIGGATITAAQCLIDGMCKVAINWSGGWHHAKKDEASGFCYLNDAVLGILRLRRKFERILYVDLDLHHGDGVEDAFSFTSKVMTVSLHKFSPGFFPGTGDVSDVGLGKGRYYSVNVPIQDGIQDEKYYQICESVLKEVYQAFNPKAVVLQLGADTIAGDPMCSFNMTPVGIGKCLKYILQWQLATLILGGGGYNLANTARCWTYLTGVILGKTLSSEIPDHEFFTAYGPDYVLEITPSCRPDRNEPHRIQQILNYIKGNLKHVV

[3] = target: Histone deacetylase 1 (Homo sapiens, UniProt Q13547); assay: Inhibition of recombinant human HDAC1 using Cbz-(Ac)Lys-AMC as substrate preincubated for 90 mins followed by trypsin addition measured after 20 mins by fluorescence assay
Chain of Histone deacetylase 1 (Q13547 whole entry): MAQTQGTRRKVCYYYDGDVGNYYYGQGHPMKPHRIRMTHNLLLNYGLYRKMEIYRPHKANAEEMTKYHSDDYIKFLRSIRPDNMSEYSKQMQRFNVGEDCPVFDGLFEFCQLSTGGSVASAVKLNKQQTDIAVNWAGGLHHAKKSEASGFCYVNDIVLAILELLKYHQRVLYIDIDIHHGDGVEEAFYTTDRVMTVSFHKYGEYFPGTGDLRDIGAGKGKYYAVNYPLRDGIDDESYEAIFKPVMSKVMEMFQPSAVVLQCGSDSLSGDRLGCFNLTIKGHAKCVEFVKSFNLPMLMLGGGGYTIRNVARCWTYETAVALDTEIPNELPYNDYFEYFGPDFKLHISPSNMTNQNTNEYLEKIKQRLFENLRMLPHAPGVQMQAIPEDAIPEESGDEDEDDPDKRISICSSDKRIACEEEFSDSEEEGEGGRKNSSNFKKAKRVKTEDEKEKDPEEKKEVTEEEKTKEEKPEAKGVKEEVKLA

[4] = target: T3, Protein deacetylase HDAC6 (Homo sapiens, UniProt Q9UBN7); assay: Inhibition of recombinant human HDAC6 using Cbz-(Ac)Lys-AMC as substrate preincubated for 90 mins followed by trypsin addition measured after 20 mins by fluorescence assay
T3 sequence (Q9UBN7 whole entry): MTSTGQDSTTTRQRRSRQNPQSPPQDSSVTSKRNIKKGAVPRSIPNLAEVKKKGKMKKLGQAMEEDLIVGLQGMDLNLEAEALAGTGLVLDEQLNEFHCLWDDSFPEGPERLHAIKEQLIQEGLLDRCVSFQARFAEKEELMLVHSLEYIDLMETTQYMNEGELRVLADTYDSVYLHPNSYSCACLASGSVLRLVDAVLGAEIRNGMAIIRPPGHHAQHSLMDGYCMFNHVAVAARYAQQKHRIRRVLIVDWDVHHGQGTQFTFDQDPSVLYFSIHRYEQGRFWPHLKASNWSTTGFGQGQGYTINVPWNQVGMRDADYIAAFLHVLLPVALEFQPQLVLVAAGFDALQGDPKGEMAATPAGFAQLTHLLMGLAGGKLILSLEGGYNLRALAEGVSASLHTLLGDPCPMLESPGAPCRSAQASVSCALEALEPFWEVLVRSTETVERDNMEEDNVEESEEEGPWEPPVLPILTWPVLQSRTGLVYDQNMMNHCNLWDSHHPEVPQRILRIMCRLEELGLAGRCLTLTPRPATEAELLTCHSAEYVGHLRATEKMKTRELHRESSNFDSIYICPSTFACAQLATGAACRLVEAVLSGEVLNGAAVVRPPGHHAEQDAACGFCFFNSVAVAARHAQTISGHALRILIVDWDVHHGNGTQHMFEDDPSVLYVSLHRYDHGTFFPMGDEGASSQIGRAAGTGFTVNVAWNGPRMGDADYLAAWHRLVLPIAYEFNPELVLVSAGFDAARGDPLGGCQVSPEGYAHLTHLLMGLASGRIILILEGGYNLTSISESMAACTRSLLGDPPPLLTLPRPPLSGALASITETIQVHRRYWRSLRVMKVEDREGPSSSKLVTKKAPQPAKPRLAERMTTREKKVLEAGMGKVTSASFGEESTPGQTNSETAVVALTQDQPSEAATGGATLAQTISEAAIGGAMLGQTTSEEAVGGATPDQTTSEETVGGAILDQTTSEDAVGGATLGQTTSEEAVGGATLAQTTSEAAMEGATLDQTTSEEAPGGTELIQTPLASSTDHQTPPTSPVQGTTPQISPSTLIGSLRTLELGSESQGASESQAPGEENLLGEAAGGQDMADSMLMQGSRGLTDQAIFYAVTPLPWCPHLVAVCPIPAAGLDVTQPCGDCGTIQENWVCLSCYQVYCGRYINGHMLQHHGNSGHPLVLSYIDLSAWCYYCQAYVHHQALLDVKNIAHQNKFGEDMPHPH

[5] = tested on: Schistosoma mansoni; assay: Antiparasitic activity against schistosomula stage of Schistosoma mansoni assessed as parasite viability at 10 uM after 48 hrs by Alamar Blue assay relative to control; format: functional
Summary of the method: (§1)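 Mechanically transformed S. mansoni schistosomula, 100 per well, in Medium 199 with 10% FCS, penicillin, streptomycin and rifampicin, held 3 h at 37°C/5% CO2 before use. […] Resazurin added at 48 h; fluorescence (ex 530/em 590 nm) read 24 h later, corrected for drug-medium background. Ethanol-killed larvae as dead control. Triplicate wells, two biological replicates.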

[6] = tested on: Schistosoma mansoni; assay: Antiparasitic activity against schistosomula stage of Schistosoma mansoni assessed as parasite viability at 20 uM after 48 hrs by Alamar Blue assay relative to control; format: functional; summary of the method: as §1
[7] = Cytotoxicity against HEK293 cells assessed as cell viability at 50 uM after 24 hrs by Alamar Blue assay relative to control; format: cell-based; conditions: human, read-out: Activity
Summary of the method: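 AlamarBlue added after 24 h, incubated a further 21 h; resorufin fluorescence ex 560/em 590 nm. Triplicates; viability relative to untreated cells; daunorubicin positive control.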

IC50 ([1]; read-out: IC50) [nM]	IC50 ([2]; read-out: IC50) [nM]	IC50 ([3]; read-out: IC50) [nM]	IC50 ([4]; read-out: IC50) [nM]	IC50 [1]	IC50 [2]	IC50 [3]	IC50 [4]	SMILES	Activity [5] [%]	Activity [6] [%]	viability at 24 h, 50 µM [7] [%]
106	77.1	2600	400	–	–	–	–	COc1ccc(C(=O)Nc2cc(C(=O)NO)ccc2OC)cc1	74.6	64.6	61.9
267	–	–	–	–	–	–	–	CCCOc1ccc(C(=O)NO)cc1NC(=O)c1ccccc1	–	–	97.4
178	318	22300	500	–	–	–	–	O=C(NO)c1ccc(F)c(NC(=O)c2ccccc2)c1	82	78.6	81.8
150	191	7400	150	–	–	–	–	O=C(NO)c1ccc(Br)c(NC(=O)c2ccccc2)c1	70.8	63.1	64.3
220	29	3600	2600	–	–	–	–	CC(C)Oc1ccc(C(=O)NO)cc1NC(=O)c1ccccc1	75	68.7	129
699	211	9600	3100	–	–	–	–	COc1ccc(C(=O)NO)cc1NC(=O)c1ccccc1Cl	89.5	66.5	96.9
979	1080	8500	150	–	–	–	–	O=C(NO)c1ccc(Cl)c(NC(=O)c2ccc(Oc3ccccc3)cc2)c1	–	–	–
191	1180	31600	800	–	–	–	–	O=C(NO)c1ccc(Cl)c(NC(=O)c2ccc(Cl)cc2Cl)c1	72.5	59.3	70.4
235	292	3800	90	–	–	–	–	O=C(NO)c1ccc(Cl)c(NC(=O)c2ccc(Cl)cc2)c1	71.8	49.3	81.6
468	582	–	–	–	–	–	–	O=C(NO)c1cccc(NC(=O)c2ccccc2)c1	79.2	75.6	–
67	120	11600	120	–	–	–	–	O=C(NO)c1ccc(Cl)c(NC(=O)c2ccccc2)c1	84.7	–	72.2
96.1	30.3	2700	90	–	–	–	–	Cc1ccc(C(=O)NO)cc1NC(=O)c1ccc2ccccc2n1	74.9	59.4	–
183	512	28900	5100	–	–	–	–	COc1ccc(C(=O)NO)cc1NC(=O)Cc1ccccc1	83.3	82.8	88.7
290	–	–	–	–	–	–	–	COc1ccc(C(=O)NO)cc1NC(=O)c1cccc(-c2ccccc2)c1	58.8	57	76.2
129	172	4600	1300	–	–	–	–	CCOc1ccc(C(=O)NO)cc1NC(=O)c1ccccc1	89.7	–	70.4
146	240	2900	900	–	–	–	–	COc1ccc(C(=O)NO)cc1NC(=O)c1ccc(Cl)cc1	–	–	92.6
394	–	–	–	–	–	–	–	O=C(NO)c1ccc(Cl)c(NC(=O)c2ccc([N+](=O)[O-])cc2)c1	85.3	68.1	79.1

The next lines start with the molecule.

SMILES	IC50 ([1]; read-out: IC50) [nM]	IC50 ([2]; read-out: IC50) [nM]	IC50 ([3]; read-out: IC50) [nM]	IC50 ([4]; read-out: IC50) [nM]	IC50 [1]	IC50 [2]	IC50 [3]	IC50 [4]	Activity [5] [%]	Activity [6] [%]	viability at 24 h, 50 µM [7] [%]
CC1Sc2ccc(C(=O)NO)cc2NC1=O (stereo not drawn)	1480	970	27500	3600	–	–	–	–	–	–	–
O=C(NO)c1cccc(N(Cc2ccccc2)Cc2ccccc2)c1	9290	2190	42300	8600	–	–	–	–	77.9	74.6	7.7
COC(=O)c1ccc(OC)c(NC(=O)c2ccc(-c3ccccc3)cc2)c1	–	–	–	–	Not Active	Not Active	Not Active	Not Active	–	–	47.2
COc1ccc(C(=O)NO)cc1NC(=O)c1ccc(Cl)cc1Cl	122	548	13000	2300	–	–	–	–	77.8	50.7	95.1
COc1ccc(C(=O)NO)cc1OCc1ccccc1	268	–	–	–	–	–	–	–	–	–	–
COc1ccc(C(=O)O)cc1NC(=O)c1ccc(-c2ccccc2)cc1	–	–	–	–	Not Active	Not Active	Not Active	Not Active	–	–	–
O=C(NO)c1cccc(NC2CCCCC2)c1	3630	830	130000	–	–	–	–	–	82.7	–	70.7
CCOc1ccc(C(=O)Nc2cc(C(=O)NO)ccc2OC)cc1	305	438	4400	1000	–	–	–	–	–	–	87.7
O=C1CCSc2ccc(C(=O)NO)cc2N1	1220	620	9800	1300	–	–	–	–	–	–	–
COc1ccc(Cn2ccc3ccc(C(=O)NO)cc32)cc1	436	–	–	–	–	–	–	–	70.6	62.3	–
O=C(NO)c1ccc2ccccc2n1	8200	582	–	–	–	–	–	–	95.6	–	73.3
O=C(C1CCCCC1)N1CC(=O)N2CCc3ccccc3C2C1 (stereo not drawn) [PRAZIQUANTEL]	–	–	–	–	–	–	–	–	92	89	–
